The values below come from ChEMBL document CHEMBL4513216, “Probing the Open Global Health Chemical Diversity Library for Multistage-Active Starting Points for Next-Generation Antimalarials” (ACS Infect Dis, 2020).

Each structure is given as a SMILES string.

A short description of the data set: Toxicity liver stage against HepG2, at 10uM. The class given is cell-based. On the set-up: test concentration 10 uM, cell line HepG2-A16-CD81EGFP. The settings on record: human, HepG2-A16-CD81EGFP cells; read-out: INHIBITION
The essentials:
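Uninfected HepG2-A16-CD81EGFP cells, 3 × 10^3 per well, 1536-well, plated on prespotted compound at 10 μM final, parasite-free screening media added to match infected plates; puromycin 10 μM positive, DMSO 0.5% negative; run in parallel with 48 h PbLuc assay at 37 °C, 5% CO2; viability by CellTiter-Glo luminescence, normalized to controls.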
With `O=C1N(Cc2ccccn2)C[C@H]2CN(C3CCC3)CCN12`, the cytotoxicity at 10 µM is -4.81%.
Turning to `CC(C)Cc1cc(CC2(NCc3ccco3)COC2)no1`, the cytotoxicity at 10 µM amounted to 6.25%.
`CCOC(=O)N1[C@@H](c2ccco2)[C@@H](C(=O)O)C[C@]12CCCCNC2=O`: the cytotoxicity at 10 µM was -2.98%.
To `O=C1CN(C(=O)c2ccc(Cl)cc2)CC(O)CN1Cc1cccs1` (configuration not stated) belongs 0.331%.
Under `COCCNC(=O)Cn1cc(OCc2ccccc2)c(=O)cc1CO` stands -7.44%.
Regarding `Cn1cccc1C(O)CNC(=O)COc1ccc(Cl)cc1Cl` (configuration not stated), the cytotoxicity at 10 µM is -1.23%.
On to `COc1ccccc1C(O)Cn1cc(C(=O)NCC2CC2)nn1` (configuration not stated), for which the cytotoxicity at 10 µM was -2.62%.
Under `CC(C)NC(=O)N1CCC2(CC1)NC(=O)[C@H]1CN(C(=O)N(C)C)C[C@H]12` stands -1.66%.
`Cc1nc(CN2C(=O)C[C@@H]3[C@@H]2CCN3Cc2cnn(C)c2)cs1`: the cytotoxicity at 10 µM amounted to 2.44%.
For `Cc1ccc(N2CC[C@@H]3CN(Cc4c[nH]cn4)C[C@@H]3C2)nn1`, the cytotoxicity at 10 µM is 7.43%.
In the case of `COCc1ncn2c1CN(C(=O)Nc1cccc(OC)c1)CC2`, the cytotoxicity at 10 µM was 12.7%.
As to `O=C(c1ccco1)N1CCOCC2(C1)CN(c1ccoc1)C(=O)CO2` (configuration not stated), the cytotoxicity at 10 µM is -6.04%.
In the case of `CC(C)c1noc(-c2ccnc(-n3cnc(C(=O)O)c3)c2)n1`, the cytotoxicity at 10 µM turned out to be 0.715%.
Turning to `Cc1ccc(-n2c(O)cc(C)c(C#N)c2=O)c(C)c1`, the cytotoxicity at 10 µM amounted to 7.75%.
For `COCCNC(=O)CCc1c(C)nn(-c2nc(C)c(C)c(=O)[nH]2)c1C`, the cytotoxicity at 10 µM stood at 11.1%.
For `CN(C)S(=O)(=O)N1CCC(Oc2ccccn2)CC1`, the cytotoxicity at 10 µM turned out to be 13.6%.
Regarding `O=C(c1ccccn1)N1Cc2nccn2CC(COc2cccnc2)C1` (configuration not stated), the cytotoxicity at 10 µM is -9.52%.
With `CCOCC1CN(C(=O)N(C)C)Cc2nn(C)cc21` (configuration not stated), the cytotoxicity at 10 µM was -11.9%.
Regarding `CC1CCCN(C(=O)c2cc(-c3ccco3)cs2)C1` (configuration not stated), the cytotoxicity at 10 µM turned out to be 7%.
With `NCc1n[nH]c(-c2cccc(F)c2)n1`, the cytotoxicity at 10 µM was -167%.
For `CNc1cc(CCNS(=O)(=O)c2ccccc2)nc(-c2ccccn2)n1`, the cytotoxicity at 10 µM was determined as 5.13%.
To `CN(C)c1nc2ncc(Cl)cc2cc1C#N` belongs 9.54%.
Under `CC(Cc1ccccc1F)C(=O)Nc1ccc(OCCC(N)=O)cc1` (configuration not stated) stands -5.56%; under `CS(=O)(=O)CCN1CCN(c2ccc(Cl)cn2)CC1`, 4.13%; under `COCCN1CCN(CC(=O)NC2(C#N)CCCC2)CC1`, 3.5%.
Turning to `Cc1cccc2nc(CN3CCCC(Cn4ccnn4)C3)cc(=O)n12` (configuration not stated), the cytotoxicity at 10 µM worked out at 3.23%.
To `Cc1nn(C)c2ncc(NC(=O)N3CCCCCC3)cc12` belongs 4.87%; to `O=C(c1cc2c(s1)CCC2)N1CCN(c2cnccn2)CC1`, 1.5%; to `CCC(C)(C)NC(=O)c1ccc(NC(=O)NCc2cc(C)on2)cc1`, -1.84%.
Turning to `CCS(=O)(=O)NCC(=O)NC(c1cc(C)sc1C)C(C)C` (configuration not stated), the cytotoxicity at 10 µM amounted to 3.77%.
For `CC(=O)NCCNC(=O)c1cc(Br)c2c(c1)OCCO2`, the cytotoxicity at 10 µM was -1.54%.
With `CN(Cc1ccc(N2CCOCC2)cc1)Cc1noc(C(C)(C)C)n1`, the cytotoxicity at 10 µM was 14%.
In the case of `Cc1cnn(CCNCC(O)c2ccc3c(c2)OCCO3)c1` (configuration not stated), the cytotoxicity at 10 µM turned out to be 3.31%.
For the compound `Cc1c(C(C)NC(=O)C2CCCC2)cnn1C` (configuration not stated), the cytotoxicity at 10 µM is -10.9%.
Turning to `COc1ccc(CC(=O)NC2(C#N)CCOCC2)c(Cl)c1`, the cytotoxicity at 10 µM was -6.48%.
Consider `COc1ccc(CNC(=O)c2ccc(Cl)cc2F)cc1C(=O)O`, for which the cytotoxicity at 10 µM is -1.62%.
To `O=C(CN1CCCC1Cn1cncn1)Nc1nncs1` (configuration not stated) belongs 5.05%; to `CCN(C)C(=O)C1(c2ccc(F)cc2F)CCC1`, -7.74%.
Consider `CCOc1ncccc1CNS(=O)(=O)N1CCOCC1`, for which the cytotoxicity at 10 µM was -10.2%.
Turning to `CNC(=O)c1ccc(NC(=O)NC(C)c2cc(C)oc2C)c(C)c1` (configuration not stated), the cytotoxicity at 10 µM was -10.6%.
Under `CS(=O)(=O)N1CCOC2(CCCC2)C1` stands -4.7%.
In the case of `Cc1nc(-c2ccccc2C)n(CC(=O)NC(C)C)n1`, the cytotoxicity at 10 µM stood at 7.47%.
To `Cc1cc(C#N)ccc1S(=O)(=O)NCc1cnc(N(C)C)n1C` belongs -2.64%.
Take `Cc1nc(CNC(=O)CCN2CCN(c3ccccn3)CC2)oc1C`: the cytotoxicity at 10 µM is -4.97%.
Under `COCC(O)CN(C)c1ccnc2cc(F)ccc12` (configuration not stated) stands -2.63%; under `CC(O)CN1CCC(CN(C)CC(=O)NC2CCOCC2)CC1` (configuration not stated), -3.33%; under `CC(=O)NCCCNCc1cc(F)ccc1Br`, -0.595%.
For the compound `Cc1cc(C)n(-c2cncc(NCCNC(=O)CC3CCCC3)n2)n1`, the cytotoxicity at 10 µM was -5.71%.
Take `CC(C)COC(C)C(=O)N1CCN(S(C)(=O)=O)CC1` (configuration not stated): the cytotoxicity at 10 µM was -5.38%.
For the compound `CCc1noc(C(C)N(C)CC(=O)Nc2c(C)cccc2C)n1` (configuration not stated), the cytotoxicity at 10 µM turned out to be 2.14%.
With `Cc1nc(NC(=O)CNC(=O)c2c(F)cccc2Cl)n[nH]1`, the cytotoxicity at 10 µM is -10.2%.
`CCS(=O)(=O)N1CC[C@H]2O[C@H](c3nnc(C)o3)CC[C@H]21`: the cytotoxicity at 10 µM was -75.6%.
Under `Cc1cccc(CN(Cc2ccccc2)Cc2nccs2)n1` stands 12.4%; under `CCc1[nH]c2c(CNC(=O)C3CCC(=O)NC3)cc(C)cc2c1C` (configuration not stated), -3.79%.
`Cc1ccc2occ(CN3CCN(c4ncccn4)CC3)c(=O)c2c1`: the cytotoxicity at 10 µM was -2.46%.
As for `CCC(O)CNc1nccc(-c2ccc(C)nc2C)n1` (configuration not stated), the cytotoxicity at 10 µM is -2.92%.
As to `CCCN1CC2(CCN(C)CC2)CC1C(=O)NCCn1cc(C)cn1` (configuration not stated), the cytotoxicity at 10 µM was -22.9%.
With `O=C(c1cccc(-c2ccc(F)cc2)c1)N1CCC2(CC1)[C@H](O)C[C@@H]2O`, the cytotoxicity at 10 µM turned out to be 2.37%.
Under `CC(c1ccccc1)n1c(SCC(=O)O)nnc1-c1ccccc1Cl` (configuration not stated) stands 1.31%; under `CCCC(C)N(C)C(=O)c1nc(S(C)(=O)=O)n2ccccc12` (configuration not stated), -8.16%.
Consider `Cc1oc(C)c(C(=O)NCc2cccnc2)c1C`, for which the cytotoxicity at 10 µM was determined as 5.19%.
With `COc1ncccc1C(=O)N1CCN(C(=O)Cc2ccccn2)CC1`, the cytotoxicity at 10 µM came to 0.722%.
Take `COc1c(CNCc2ccnc(N3CCCC3)c2)c(C)nn1C`: the cytotoxicity at 10 µM came to 4.31%.
Turning to `O=C(Cn1cccn1)NCC1(c2ccccc2)CC1`, the cytotoxicity at 10 µM came to 3.13%.
For the compound `O=C(Nc1cc(F)ccc1OCC1CCCO1)c1ccc(O)nc1` (configuration not stated), the cytotoxicity at 10 µM is -2.91%.
`Cn1ccc(C(=O)N2CCCC(n3cncn3)C2)cc1=O` (configuration not stated): the cytotoxicity at 10 µM was -2.43%.
As for `Cn1cc(C(=O)N[C@H]2CN(Cc3nccs3)[C@@H]3CCCO[C@H]23)cn1`, the cytotoxicity at 10 µM worked out at 0.893%.
Consider `c1cnc(N2CCOC3(COCCN(Cc4cc[nH]n4)C3)C2)nc1` (configuration not stated), for which the cytotoxicity at 10 µM turned out to be 11.8%.
Consider `CC1c2ncc(Cn3cncn3)n2CCN1CC1CCOCC1` (configuration not stated), for which the cytotoxicity at 10 µM was found to be 2.84%.
With `O=C1[C@@H]2CCN(C3CCOCC3)C[C@@H]2OCCN1Cc1cccnc1`, the cytotoxicity at 10 µM is -80%.
Turning to `Cc1nc(Cn2c3c(ccc2=O)CCN(CC2CC2)CC3)cs1`, the cytotoxicity at 10 µM is 1.63%.
To `c1cncc(CN2CC[C@@H]3[C@@H]2CCN3Cc2ccc3c(c2)OCO3)c1` belongs -3.04%.
